Data set [1] deals with Mus musculus. Put plainly: Antiinflammatory activity in C57BL/6J mouse model of MOG (35 to 55 residues)/pertussis toxin/complete Freund's adjuvant-induced experimental allergic encephalomyelitis assessed as reduction in infiltration in spinal cord at 200 mg/kg, ig administered daily starting from 7 days post-immunization measured after 14 days post-immunization by LFB staining based microscopic analysis. Type of data set: functional, organism-based. The procedure, abridged: (§1)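 EAE mice dosed daily in saline from day 7 were perfused with PBS and fixed in 4% PFA on day 14; spinal cords were taken. For LFB, frozen OCT sections sat 3 h in 0.1% Luxol Fast Blue at 56-60°C, were differentiated in 0.05% lithium carbonate for 10-12 s, cleared in 70% ethanol, dehydrated and mounted. For H&E, paraffin sections were stained to assess inflammation.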

Data set [2] has as its system Mus musculus. As to the kind of experiment: Induction of M2 polarization in C57BL/6J mouse model of MOG (35 to 55 residues)/pertussis toxin/complete Freund's adjuvant-induced experimental allergic encephalomyelitis assessed as CD206 level in spleen at 200 mg/kg, ig administered daily starting from 7 days post-immunization measured after 13 to 19 days post-immunization by flow cytometry analysis (reference value: 23.4%). The format is functional. The procedure, abridged: (§2)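 MOG35-55/CFA EAE mice were dosed daily in saline from day 7 and sampled between days 13 and 19. Cells came from spleen and dLN by mechanical dissociation and from CNS by collagenase IV/Percoll. They were stained for F4/80 with CD206 (M2) or CD86 (M1), and each was read by flow cytometry as a percentage of total F4/80+ macrophages.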
On the technique in general: Flow cytometry measures light scatter and fluorescence of single cells or particles in a stream.

Data set [3] relates to Mus musculus. Put plainly: Antiinflammatory activity in C57BL/6J mouse model of MOG (35 to 55 residues)/pertussis toxin/complete Freund's adjuvant-induced experimental allergic encephalomyelitis assessed as reduction in demyelination in spinal cord at 200 mg/kg, ig administered daily starting from 7 days post-immunization measured after 14 days post-immunization by LFB staining based microscopic analysis. Type of data set: functional, organism-based. The procedure, abridged: as §1

Data set [4] has as its target RAC-alpha serine/threonine-protein kinase (Mus musculus) (UniProt P31750). Put plainly: Stimulation of AKT phosphorylation at 473 residue in mouse RAW264.7 cells at 300 nM measured after 4 to 24 hrs by Western blot analysis. The format is cell-based. In a few lines: (§3)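 Cell lysates separated by SDS-PAGE, transferred to PVDF and probed for Akt, p-Akt(308), p-Akt(473), Stat3, p-Stat3(Y705), Stat6 and p-Stat6; ECL detection, GAPDH as loading control.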

Data set [5] is described as follows: Toxicity in ICR mouse assessed as adverse effect at 400 mg/kg, ig administered daily for 14 days. The format is organism-based. To be noted: in vivo, po, 336 h. In a few lines: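 Repeated-dose study in healthy mice over 14 days. Read-outs were body weight change, serum parameters, and organ-to-body and organ-to-brain weight ratios.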
Data set [6] addresses T1, Signal transducer and transcription activator 6 (Mus musculus) (UniProt P52633).
T1 sequence (whole entry): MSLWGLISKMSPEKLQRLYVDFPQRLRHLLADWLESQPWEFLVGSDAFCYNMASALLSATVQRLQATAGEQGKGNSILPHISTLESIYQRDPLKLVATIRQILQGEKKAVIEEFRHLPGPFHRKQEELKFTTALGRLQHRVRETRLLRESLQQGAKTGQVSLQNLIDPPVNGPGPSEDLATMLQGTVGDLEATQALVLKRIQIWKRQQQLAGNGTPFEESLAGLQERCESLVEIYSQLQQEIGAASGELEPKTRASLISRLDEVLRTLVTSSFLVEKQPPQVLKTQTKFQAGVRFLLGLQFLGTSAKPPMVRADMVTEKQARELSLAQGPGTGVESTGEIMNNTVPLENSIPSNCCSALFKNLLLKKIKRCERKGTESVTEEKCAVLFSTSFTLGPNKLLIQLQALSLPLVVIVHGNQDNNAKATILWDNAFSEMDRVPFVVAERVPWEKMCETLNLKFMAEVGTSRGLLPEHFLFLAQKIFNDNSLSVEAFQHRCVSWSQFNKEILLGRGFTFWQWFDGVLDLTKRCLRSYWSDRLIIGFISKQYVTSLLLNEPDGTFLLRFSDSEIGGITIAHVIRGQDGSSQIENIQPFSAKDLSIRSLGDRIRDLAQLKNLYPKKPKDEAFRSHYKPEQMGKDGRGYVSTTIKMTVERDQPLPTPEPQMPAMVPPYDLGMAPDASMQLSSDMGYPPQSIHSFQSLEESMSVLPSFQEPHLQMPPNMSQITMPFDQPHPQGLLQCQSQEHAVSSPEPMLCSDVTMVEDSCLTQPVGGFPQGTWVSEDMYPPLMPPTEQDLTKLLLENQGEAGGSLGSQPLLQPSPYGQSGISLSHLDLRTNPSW
As to the kind of experiment: Stimulation of STAT6 phosphorylation at […] residue in mouse RAW264.7 cells at 300 nM measured after 4 to 24 hrs by Western blot analysis. The format is cell-based. The procedure, abridged: as §3

Data set [7] has as its system Mus musculus. As to the kind of experiment: Inhibition of M1 polarization in C57BL/6J mouse model of MOG (35 to 55 residues)/pertussis toxin/complete Freund's adjuvant-induced experimental allergic encephalomyelitis assessed as CD86 level in CNS at 200 mg/kg, ig administered daily starting from 7 days post-immunization measured after 13 to 19 days post-immunization by flow cytometry analysis (reference value: 26.3%). Type of data set: functional. Also noted: scale not given: the % may be the effect or the level left. In a few lines:
as §2

A further data set has as its system BMDM. As to the kind of experiment: Modulation of M2 polarization in C57BL/6J mouse BMDM cells assessed as up regulation of Mrc1 mRNA expression at 300 nM measured after 24 hrs by qRT-PCR analysis. The format is functional, cell-based. In a few lines:
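BMDMs treated 24 h with 300 nM compound at 37 °C, 5% CO2. Trizol RNA extraction, then qRT-PCR for Arg1, Mrc1 and Fizz1 mRNA. Mean ± SEM.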

Data set [8] deals with Mus musculus. As to the kind of experiment: Antiinflammatory activity in C57BL/6J mouse model of MOG (35 to 55 residues)/pertussis toxin/complete Freund's adjuvant-induced experimental allergic encephalomyelitis assessed as effect on Treg cell population in draining lymph nodes by measuring change in CD4 level at 200 mg/kg, ig administered daily starting from 7 days post-immunization measured after 13 to 19 days post-immunization by flow cytometry analysis. The format is functional, organism-based. The procedure, abridged: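 MOG35-55/CFA EAE mice were dosed daily in saline from day 7 and sampled between days 13 and 19. Spleens and dLNs were mechanically dissociated to single cells. CNS cells came from collagenase IV digestion and a 70%/30% Percoll gradient. Cells were surface-stained with fluorochrome antibodies, including CD4, CD11b, CD11c and MHC-II, and analysed by flow cytometry.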

A short description of data set [9]: AUC (0 to t) in Sprague-Dawley rat at 50 mg/kg, po administered as single dose via gavage by LC/MS analysis. The format is ADME, organism-based. Conditions: in vivo. In a few lines:
(§4)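 Single dose in rats; venous blood (100 µL) drawn at 0, 0.5, 1, 2, 4, 8 and 12 h, plasma separated by centrifugation and held at -20 °C. Compound measured by LC/MS; Cmax, Tmax, t1/2 and AUC derived from the concentration–time data.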

In another data set the test system is RAW264.7. As to the kind of experiment: Inhibition of M1 polarization in mouse RAW264.7 cells assessed as down regulation of IL6R mRNA expression at 300 nM measured after 24 hrs by qRT-PCR analysis. The format is functional, cell-based. Background: Real-time PCR tracks product formation cycle by cycle.
Data set [10] in a line: Tmax in Sprague-Dawley rat at 10 mg/kg, iv administered as single dose by LC/MS analysis. To be noted: in vivo. The format is ADME, organism-based. In a few lines:
as §4

A short description of data set [11]: Cmax in Sprague-Dawley rat at 50 mg/kg, po administered as single dose via gavage by LC/MS analysis. Type of data set: ADME, organism-based. Further details: dose 50 mg/kg, route oral. Conditions: in vivo. The procedure, abridged: as §4

The structures appear in SMILES notation. The source made the active and inactive calls. The calls are words filed in the database; no cut-off is given here.

RAC-alpha serine/threonine-protein kinase (Mus musculus), sequence (P31750 whole entry): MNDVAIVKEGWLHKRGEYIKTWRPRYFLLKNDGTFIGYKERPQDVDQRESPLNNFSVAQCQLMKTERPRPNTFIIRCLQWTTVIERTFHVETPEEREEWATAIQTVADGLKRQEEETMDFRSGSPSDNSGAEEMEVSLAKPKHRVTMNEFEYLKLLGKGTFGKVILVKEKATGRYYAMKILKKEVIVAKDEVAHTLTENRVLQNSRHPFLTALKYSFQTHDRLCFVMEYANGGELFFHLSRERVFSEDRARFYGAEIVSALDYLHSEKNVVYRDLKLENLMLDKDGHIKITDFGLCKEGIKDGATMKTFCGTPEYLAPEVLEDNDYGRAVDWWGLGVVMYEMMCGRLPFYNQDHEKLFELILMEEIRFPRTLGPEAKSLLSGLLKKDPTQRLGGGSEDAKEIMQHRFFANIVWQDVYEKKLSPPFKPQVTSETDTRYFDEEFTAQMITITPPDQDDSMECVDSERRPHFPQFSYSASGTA

`Cl.Cn1ncc(Cl)c1-c1ccc(C(=O)N[C@@H]2CNCC[C@H]2c2cccc(F)c2)cc1`: the outcome (in the data set with Mus musculus [1]; in the data set on Mus musculus [3]; in data set [4]; with BMDM) was Active. In addition, the Activity in the data set on Mus musculus [2] is listed as 37.2%; in data set [5] it was “Non-Toxic”; in the data set with Mus musculus [7] it was 16.6%. Further, the result (in [6]; in the data set with Mus musculus [8]) was inactive. Moreover, the AUC(0-t) – broadly, exposure summed from dosing to a finite time, without extrapolation to infinity – in [9] worked out at 4670 ng·h/mL. Besides, the inhibition result in the data set on RAW264.7 is “Active”. The Tmax – broadly, the time from dosing to the highest level – in data set [10] worked out at 4.98 min. In addition, in [11], the Cmax – broadly, the maximum level reached in the sampled fluid or tissue – turned out to be 313 ng/mL.
